In data set [1] the test system is MCF7. Description: Metabolic stability in human MCF7 cells assessed as C18-ceramide levels at 20 uM after 24 hrs by LC-MS/MS analysis relative to control. Type of data set: ADME, cell-based. The settings on record: mcf7, 24 h. Summed up: (§1)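 MCF7 cells grown in parallel with proliferation sets, treated with compound in ethanol (<0.1%) for 24 h (or time course at 10 μM); Bligh & Dyer lipid extracts analysed by LC-MS/MS on triple quadrupole in positive-ion MRM; quantified against spiked-matrix calibration curves with internal standard, linear regression; levels normalized to phospholipid (pmol/nmol Pi), compared with control cells.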

The subject of data set [2] is MCF7. Description: Metabolic stability in human MCF7 cells assessed as C14-ceramide levels at 20 uM after 24 hrs by LC-MS/MS analysis relative to control. The settings on record: mcf7, 24 h. Type of data set: ADME, cell-based. Summed up:
as §1

Data set [3] has as its system MCF7. Description: Metabolic stability in human MCF7 cells assessed as C16-ceramide levels at 20 uM after 24 hrs by LC-MS/MS analysis relative to control. Type of data set: ADME, cell-based. Conditions: mcf7, 24 h. Summed up:
as §1

Data set [4] deals with MCF7. Description: Metabolic stability in human MCF7 cells assessed as C24:1-ceramide levels at 20 uM after 24 hrs by LC-MS/MS analysis relative to control. In kind it is ADME, cell-based. The settings on record: mcf7, 24 h. Summed up: as §1
For data set [5], the system named is MCF7. Description: Metabolic stability in human MCF7 cells assessed as C24-ceramide levels at 20 uM after 24 hrs by LC-MS/MS analysis relative to control. In kind it is ADME, cell-based. The settings on record: mcf7, 24 h. The essentials:
as §1

Data set [6] relates to MCF7. Description: Metabolic stability in human MCF7 cells assessed as cellular ceramide levels at 10 uM after up to 30 hrs by LC-MS/MS analysis. In kind it is ADME, cell-based. Conditions: mcf7, 30 h. The essentials: as §1
Data set [7] relates to MCF7. Description: Metabolic stability in human MCF7 cells assessed as endogenous 2-OH-ceramide levels at 2.5 to 20 uM after 24 hrs by LC-MS/MS analysis. Type of data set: ADME, cell-based. The settings on record: mcf7, 24 h. Summed up:
as §1

Data set [8] relates to MCF7. Description: Metabolic stability in human MCF7 cells assessed as cellular ceramide levels at up to 25 uM after 24 hrs by LC-MS/MS analysis. In kind it is ADME, cell-based. Conditions: mcf7, 24 h. The essentials: as §1
The test system of data set [9] is MCF7. Description: Metabolic stability in human MCF7 cells assessed as cellular sphingosine levels at up to 25 uM after 24 hrs by LC-MS/MS analysis. Type of data set: ADME, cell-based. The settings on record: mcf7, 24 h. The essentials:
as §1

For data set [10], the system named is MCF7. Description: Metabolic stability in human MCF7 cells assessed as ceramide species levels at up to 5 uM after 24 hrs by LC-MS/MS analysis. The settings on record: mcf7, 24 h. Type of data set: ADME, cell-based. Summed up:
as §1

The subject of data set [11] is MCF7. Description: Metabolic stability in human MCF7 cells assessed as C18-ceramide levels at 10 uM after 24 hrs by LC-MS/MS analysis relative to control. Conditions: mcf7, 24 h. Type of data set: ADME, cell-based. Summed up:
as §1

Data set [12] has as its system MCF7. Description: Metabolic stability in human MCF7 cells assessed as C14-ceramide levels at 10 uM after 24 hrs by LC-MS/MS analysis relative to control. Type of data set: ADME, cell-based. Conditions: mcf7, 24 h. Summed up:
as §1

Data set [13] deals with MCF7. Description: Metabolic stability in human MCF7 cells assessed as C16-ceramide levels at 10 uM after 24 hrs by LC-MS/MS analysis relative to control. Conditions: mcf7, 24 h. In kind it is ADME, cell-based. Summed up: as §1
Data set [14] relates to MCF7. Description: Metabolic stability in human MCF7 cells assessed as endogenous sphingosine levels at 10 uM after 24 hrs by LC-MS/MS analysis. Type of data set: ADME, cell-based. Conditions: mcf7, 24 h. Summed up:
as §1

In data set [15] the test system is MCF7. Description: Antiproliferative activity against human MCF7 cells after 24 hrs by trypan blue exclusion assay. Conditions: MCF7, 24 h. In kind it is functional, cell-based.
For data set [16], the system named is MCF7. Description: Metabolic stability in human MCF7 cells assessed as cellular dihydroceramide levels at up to 10 uM after 24 hrs by LC-MS/MS analysis. In kind it is ADME, cell-based. Conditions: mcf7, 24 h. Summed up:
as §1

In data set [17] the test system is MCF7. Description: Metabolic stability in human MCF7 cells assessed as cellular dihydroceramide levels at 40 uM after 24 hrs by LC-MS/MS analysis. Type of data set: ADME, cell-based. Conditions: mcf7, 24 h. Summed up:
as §1

Data set [18] has as its system MCF7. Description: Metabolic stability in human MCF7 cells assessed as cellular C16-dihydroceramide levels after 24 hrs by LC-MS/MS analysis. Conditions: mcf7, 24 h. In kind it is ADME, cell-based. Summed up: as §1
Data set [19] relates to MCF7. Description: Metabolic stability in human MCF7 cells assessed as cellular dihydrsphingosine levels at 40 uM after 24 hrs by LC-MS/MS analysis relative to control. Type of data set: ADME, cell-based. Conditions: mcf7, 24 h. The essentials:
as §1

The subject of data set [20] is MCF7. Description: Metabolic stability in human MCF7 cells assessed as cellular dihydroceramide levels at up to 5 uM after 24 hrs by LC-MS/MS analysis. Type of data set: ADME, cell-based. Conditions: mcf7, 24 h. The essentials:
as §1

In data set [21] the test system is MCF7. Description: Antiproliferative activity against human MCF7 cells assessed as inhibition of cell growth at 10 uM after 24 hrs by trypan blue exclusion assay. Type of data set: functional, cell-based.

Broadly, the IC50 is the concentration at which inhibition is half-maximal. Read a high IC50 as a need for much substance.

With `CCCCCCCCCCCCC/C=C/[C@@H](O)[C@H](CO)NC(=O)[C@@H](O)CCCC`, the “fold change (FC)” value in the data set on MCF7 [1] was 30; with MCF7 [2], 20; in the data set on MCF7 [3], 7; in the data set with MCF7 [4], 4; with MCF7 [5], 2. Moreover, the Stability entry in the data set with MCF7 [6], in the data set on MCF7 [7], in the data set with MCF7 [8] and in the data set with MCF7 [9] was “Stable” throughout.

Take `CCCCCCCCCCCCC/C=C/[C@@H](O)[C@H](CO)NC(=O)[C@H](O)CCCC`: the Stability entry with MCF7 [10], with MCF7 [6], with MCF7 [7], with MCF7 [8], in the data set on MCF7 [9] and with MCF7 [14] was “Stable” each time. For the same compound, the entries for the “fold change (FC)” value in the data set on MCF7 [11], with MCF7 [12] and in the data set on MCF7 [13] were 5, 3 and 1.7, respectively.

As to `CCCCCCCCCCCCC/C=C/[C@@H](O)[C@H](CO)NC(=O)CCCCC`, the “fold change (FC)” value in the data set with MCF7 [1] came out at 80; in the data set on MCF7 [2], 40; in the data set with MCF7 [3], 20; with MCF7 [4], 5; in the data set with MCF7 [5], 0.2. In addition, 12 µM corresponded to half-maximal inhibition in the data set with MCF7 [15] (IC50).

Consider `CCCCCCCCCCCCCCC[C@@H](O)[C@H](CO)NC(=O)[C@@H](O)CCCC`, for which the Stability entry in the data set with MCF7 [16] was “Stable”; with MCF7 [19], “Unstable”. Moreover, the “fold change (FC)” value in the data set with MCF7 [17] is 19; in the data set on MCF7 [18], 25; with MCF7 [19], 16. In addition, inhibition in the data set on MCF7 [15] was half-maximal at 12 µM (IC50).

Take `CCCCCCCCCCCCCCC[C@@H](O)[C@H](CO)NC(=O)[C@H](O)CCCC`: the Stability result in the data set on MCF7 [16], with MCF7 [18], with MCF7 [20] and in the data set on MCF7 [19] was “Stable” each time. This compound registered an IC50 in the data set with MCF7 [15] of 8 µM.

In the case of `CCCCCCCCCCCCCCC[C@@H](O)[C@H](CO)NC(=O)CCCCC`, the Stability result in the data set on MCF7 [16] and in the data set on MCF7 [21] was “Stable” in each case. Further, the entries for the “fold change (FC)” value in the data set with MCF7 [17], with MCF7 [18] and in the data set with MCF7 [19] were 7, 13 and 5, respectively. The compound also displayed an IC50 in the data set with MCF7 [15] of 38 µM.

The values are drawn from ChEMBL document CHEMBL1268843, “Synthesis, NMR characterization and divergent biological actions of 2'-hydroxy-ceramide/dihydroceramide stereoisomers in MCF7 cells” (Bioorg Med Chem, 2010).
